Consider 14 compounds from ChEMBL document CHEMBL3102732, “Potential antiviral lignans from the roots of Saururus chinensis with activity against Epstein-Barr virus lytic replication” (J Nat Prod, 2014).

System in one data set: not listed separately
Description: Selectivity index, ratio of CC50 for human P3HR1 cells to EC50 for EBV infected in human P3HR1 cells. Details: species or system P3HR-1.
Settings: not given
A digest of the protocol:
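CC50: P3HR-1 cells treated or untreated with compounds, viability counted by Trypan blue exclusion under light microscope 2 days post-treatment, relative to nondrug-treated controls, CC50 from dose-response curves. EC50: TPA (20 ng/mL)/sodium butyrate (0.3 mM)-induced P3HR-1 cells, compounds added 3 h later, EBV EBNA1 DNA quantified by real-time PCR at 48 h. Ratio CC50/EC50.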
As to `COc1ccc([C@@H](O)[C@@H](C)Oc2ccc(C(=O)[C@H](C)[C@H](C)C(=O)c3ccc(O[C@H](C)[C@H](O)c4ccc5c(c4)OCO5)c(OC)c3)cc2OC)cc1OC`, the “Ratio CC50/EC50” value was above 12.4.

For the compound `COc1cc(C(=O)[C@@H](C)Oc2c(OC)cc(/C=C/CO)cc2OC)cc(OC)c1OC`, the “Ratio CC50/EC50” value was above 2.5.

Turning to `COc1cc([C@H]2O[C@@H](c3ccc(OC)c(OC)c3)[C@@H](C)[C@H]2C)ccc1O`, the “Ratio CC50/EC50” value was 2.3.

`C=CCc1cc(OC)c(O[C@H](C)[C@H](OC(C)=O)c2cc(OC)c(OC)c(OC)c2)c(OC)c1`: the “Ratio CC50/EC50” value worked out at 4.

As to `COc1cc([C@H]2O[C@@H](c3cc(OC)c(OC)c(OC)c3)[C@H](C)[C@@H]2C)cc(OC)c1O`, the “Ratio CC50/EC50” value stood at 2.2.

In the case of `COc1cc([C@@H](O)[C@@H](C)Oc2ccc([C@@H]3O[C@H](c4ccc(O)c(OC)c4)[C@H](C)[C@H]3C)cc2OC)ccc1O`, the “Ratio CC50/EC50” value worked out at 3.3.

Consider `COc1ccc([C@H]2O[C@@H](c3cc(OC)c(O)c(OC)c3)[C@H](C)[C@@H]2C)cc1OC`, for which the “Ratio CC50/EC50” value turned out to be 8.6.

For the compound `C/C=C/c1cc(OC)c(O[C@H](C)[C@H](OC(C)=O)c2cc(OC)c(OC)c(OC)c2)c(OC)c1`, the “Ratio CC50/EC50” value is on record as 3.

`COc1ccc([C@H]2O[C@@H](c3ccc(OC)c(OC)c3)[C@@H](C)[C@H]2C)cc1OC`: the “Ratio CC50/EC50” value is 1.2.

Take `COc1ccc([C@@H](O)[C@@H](C)Oc2ccc([C@H]3O[C@H](c4ccc(O[C@H](C)[C@H](O)c5ccc6c(c5)OCO6)c(OC)c4)[C@H](C)[C@H]3C)cc2OC)cc1OC` [MANASSANTIN B]: the “Ratio CC50/EC50” value is given as above 116.4.

Take `C/C=C/c1cc(OC)c(O[C@H](C)[C@H](O)c2cc(OC)c3c(c2)OCO3)c(OC)c1`: the “Ratio CC50/EC50” value was 4.2.

Consider `C=CCc1cc(OC)c(O[C@H](C)[C@H](O)c2cc(OC)c3c(c2)OCO3)c(OC)c1`, for which the “Ratio CC50/EC50” value was determined as 4.

With `C=CCc1cc(OC)c(O[C@H](COC(C)=O)[C@H](O)c2cc(OC)c(OC)c(OC)c2)c(OC)c1`, the “Ratio CC50/EC50” value was 3.7.

The next data set relates to Human gammaherpesvirus 4. As to the kind of experiment: Antiviral activity against EBV infected in human P3HR1 cells assessed as inhibition of lytic viral DNA replication after 48 hrs by RT-PCR analysis. Type of data set: functional, organism-based. Particulars: human gammaherpesvirus 4, P3HR-1, 48 h. A digest of the protocol:
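P3HR-1 Burkitt lymphoma cells latently carrying EBV, grown in RPMI 1640 with 10% FBS, induced to lytic replication with TPA 20 ng/mL plus sodium butyrate 0.3 mM. Compounds added 3 h later across a concentration range. At 48 h post-induction, total cellular DNA purified, EBV genome copies quantified by SYBR green real-time PCR for EBNA1. Noninduced background subtracted, normalised to untreated induced cells, EC50 from dose-response curve.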
One may read the EC50 as the concentration at which the effect is half-maximal. Take `COc1ccc([C@@H](O)[C@@H](C)Oc2ccc([C@H]3O[C@H](c4ccc(O[C@H](C)[C@H](O)c5ccc6c(c5)OCO6)c(OC)c4)[C@H](C)[C@H]3C)cc2OC)cc1O`: the concentration for a half-maximal effect (EC50) came to 2.69 µM.

In the case of `COc1ccc([C@@H](O)[C@@H](C)Oc2ccc(C(=O)[C@H](C)[C@H](C)C(=O)c3ccc(O[C@H](C)[C@H](O)c4ccc5c(c4)OCO5)c(OC)c3)cc2OC)cc1OC`, the EC50 was 16.2 µM.

Regarding `COc1cc(C(=O)[C@@H](C)Oc2c(OC)cc(/C=C/CO)cc2OC)cc(OC)c1OC`, the EC50 was determined as 80.1 µM.

`COc1cc([C@H]2O[C@@H](c3ccc(OC)c(OC)c3)[C@@H](C)[C@H]2C)ccc1O`: the half-maximal effective concentration (EC50) was 26.9 µM.

Regarding `C=CCc1cc(OC)c(O[C@H](C)[C@H](OC(C)=O)c2cc(OC)c(OC)c(OC)c2)c(OC)c1`, the EC50 turned out to be 21.5 µM.

Turning to `COc1cc([C@H]2O[C@@H](c3cc(OC)c(OC)c(OC)c3)[C@H](C)[C@@H]2C)cc(OC)c1O`, the EC50 was determined as 29.5 µM.

Consider `COc1cc([C@@H](O)[C@@H](C)Oc2ccc([C@@H]3O[C@H](c4ccc(O)c(OC)c4)[C@H](C)[C@H]3C)cc2OC)ccc1O`, for which the EC50 stood at 6.95 µM.

In the case of `COc1ccc([C@H]2O[C@@H](c3cc(OC)c(O)c(OC)c3)[C@H](C)[C@@H]2C)cc1OC`, the EC50 was 11.6 µM.

`C/C=C/c1cc(OC)c(O[C@H](C)[C@H](OC(C)=O)c2cc(OC)c(OC)c(OC)c2)c(OC)c1`: the EC50 was 25.4 µM.

For the compound `COc1ccc([C@H]2O[C@@H](c3ccc(OC)c(OC)c3)[C@@H](C)[C@H]2C)cc1OC`, the EC50 turned out to be 49.9 µM.

On to `COc1ccc([C@@H](O)[C@@H](C)Oc2ccc([C@H]3O[C@H](c4ccc(O[C@H](C)[C@H](O)c5ccc6c(c5)OCO6)c(OC)c4)[C@H](C)[C@H]3C)cc2OC)cc1OC` [MANASSANTIN B], for which the EC50 is 1.72 µM.

With `C/C=C/c1cc(OC)c(O[C@H](C)[C@H](O)c2cc(OC)c3c(c2)OCO3)c(OC)c1`, the EC50 turned out to be 21.7 µM.

Take `C=CCc1cc(OC)c(O[C@H](C)[C@H](O)c2cc(OC)c3c(c2)OCO3)c(OC)c1`: the EC50 is 12.8 µM.

As to `C=CCc1cc(OC)c(O[C@H](COC(C)=O)[C@H](O)c2cc(OC)c(OC)c(OC)c2)c(OC)c1`, the EC50 is 53.3 µM.

System in a further data set: not listed separately
Description: Cytotoxicity against human P3HR1 cells assessed as cell viability after 2 days by trypan blue staining-based light microscopy. Further details: species or system P3HR-1.
Settings: not given
What is called CC50 is the concentration giving 50% cytotoxicity. Consider `COc1ccc([C@@H](O)[C@@H](C)Oc2ccc([C@H]3O[C@H](c4ccc(O[C@H](C)[C@H](O)c5ccc6c(c5)OCO6)c(OC)c4)[C@H](C)[C@H]3C)cc2OC)cc1O`, for which the CC50 at 48 h was 26.5 µM.

On to `COc1ccc([C@@H](O)[C@@H](C)Oc2ccc(C(=O)[C@H](C)[C@H](C)C(=O)c3ccc(O[C@H](C)[C@H](O)c4ccc5c(c4)OCO5)c(OC)c3)cc2OC)cc1OC`, for which the CC50 at 48 h was above 200 µM.

On to `COc1cc(C(=O)[C@@H](C)Oc2c(OC)cc(/C=C/CO)cc2OC)cc(OC)c1OC`, for which the CC50 at 48 h is above 200 µM.

Take `COc1cc([C@H]2O[C@@H](c3ccc(OC)c(OC)c3)[C@@H](C)[C@H]2C)ccc1O`: the CC50 at 48 h came to 62.3 µM.

On to `C=CCc1cc(OC)c(O[C@H](C)[C@H](OC(C)=O)c2cc(OC)c(OC)c(OC)c2)c(OC)c1`, for which the CC50 at 48 h was determined as 85 µM.

For the compound `COc1cc([C@H]2O[C@@H](c3cc(OC)c(OC)c(OC)c3)[C@H](C)[C@@H]2C)cc(OC)c1O`, the CC50 at 48 h stood at 65.8 µM.

Consider `COc1cc([C@@H](O)[C@@H](C)Oc2ccc([C@@H]3O[C@H](c4ccc(O)c(OC)c4)[C@H](C)[C@H]3C)cc2OC)ccc1O`, for which the CC50 at 48 h was 23.2 µM.

On to `COc1ccc([C@H]2O[C@@H](c3cc(OC)c(O)c(OC)c3)[C@H](C)[C@@H]2C)cc1OC`, for which the CC50 at 48 h is 100 µM.

Regarding `C/C=C/c1cc(OC)c(O[C@H](C)[C@H](OC(C)=O)c2cc(OC)c(OC)c(OC)c2)c(OC)c1`, the CC50 at 48 h was found to be 76.8 µM.

As for `COc1ccc([C@H]2O[C@@H](c3ccc(OC)c(OC)c3)[C@@H](C)[C@H]2C)cc1OC`, the 50% cytotoxic concentration (CC50) at 48 h came to 59.8 µM.

With `COc1ccc([C@@H](O)[C@@H](C)Oc2ccc([C@H]3O[C@H](c4ccc(O[C@H](C)[C@H](O)c5ccc6c(c5)OCO6)c(OC)c4)[C@H](C)[C@H]3C)cc2OC)cc1OC` [MANASSANTIN B], the CC50 at 48 h is above 200 µM.

For `C/C=C/c1cc(OC)c(O[C@H](C)[C@H](O)c2cc(OC)c3c(c2)OCO3)c(OC)c1`, the CC50 at 48 h amounted to 90.3 µM.

With `C=CCc1cc(OC)c(O[C@H](C)[C@H](O)c2cc(OC)c3c(c2)OCO3)c(OC)c1`, the CC50 at 48 h amounted to 50.6 µM.

As to `C=CCc1cc(OC)c(O[C@H](COC(C)=O)[C@H](O)c2cc(OC)c(OC)c(OC)c2)c(OC)c1`, the CC50 at 48 h came out at 194 µM.
